Measurements from ChEMBL document CHEMBL1139833, “Synthesis and metabotropic glutamate receptor activity of S-oxidized variants of (-)-4-amino-2-thiabicyclo-[3.1.0]hexane-4,6-dicarboxylate: identification of potent, selective, and orally bioavailable agonists for mGlu2/3 receptors” (J Med Chem, 2007).
Active and inactive are the calls of the source. The rule behind the calls is not given here.

Experiments:
[1] = molecular target: T1, Metabotropic glutamate receptor 3 (Homo sapiens, UniProt Q14832); experiment: Agonist activity at human mGluR3 assessed as effect on cAMP production in RGT cells; type: functional, cell-based
In short: (§1)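 cAMP second-messenger responses measured in RGT cells. These are non-neuronal AV12-664 cells coexpressing the glutamate transporter GLAST, to minimize glutamate activity, plus the recombinant human receptor (mGlu2, mGlu3 or mGlu8). Agonist EC50 determined.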

[2] = molecular target: T2, Metabotropic glutamate receptor 2 (Homo sapiens, UniProt Q14416); experiment: Displacement of [3H]LY341495 from human recombinant mGluR2 in RGT cells; type: cell-based
[3] = molecular target: T1, Metabotropic glutamate receptor 3; experiment: Displacement of [3H]LY341495 from human recombinant mGluR3 in RGT cells; type: cell-based
In short: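 Radioligand binding on membranes carrying recombinant human mGlu2 or mGlu3, displacing the antagonist [3H]LY341495. Ki was calculated from IC50 by the Cheng-Prusoff equation. Values are the mean of at least three separate experiments.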

[4] = molecular target: T2, Metabotropic glutamate receptor 2; experiment: Agonist activity at human mGluR2 assessed as effect on cAMP production in RGT cells; type: functional, cell-based; in short: as §1
[5] = molecular target: Metabotropic glutamate receptor 8 (Homo sapiens, UniProt O00222); experiment: Agonist activity at human mGluR8 assessed as effect on cAMP production in RGT cells; type: functional, cell-based; in short: as §1
[6] = molecular target: Metabotropic glutamate receptor 1 (Homo sapiens) (UniProt Q13255); experiment: Agonist activity at human mGluR1a assessed as effect on cAMP production in RGT cells upto 100 uM; type: functional, cell-based
In short: (§2)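 Compounds were tested at concentrations up to 100 µM for agonist or antagonist effects. Assays used RGT cells, which are AV12-664 cells coexpressing GLAST and recombinant human mGlu1a, mGlu5a, mGlu4a or mGlu7a.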

[7] = molecular target: Metabotropic glutamate receptor 5 (Homo sapiens) (UniProt P41594); experiment: Agonist activity at human mGluR5a assessed as effect on cAMP production in RGT cells upto 100 uM; type: functional, cell-based; in short: as §2
[8] = molecular target: Metabotropic glutamate receptor 4 (Homo sapiens) (UniProt Q14833); experiment: Agonist activity at human mGluR4a assessed as effect on cAMP production in RGT cells upto 100 uM; type: functional, cell-based; in short: as §2
[9] = molecular target: Metabotropic glutamate receptor 7 (Homo sapiens) (UniProt Q14831); experiment: Agonist activity at human mGluR7a assessed as effect on cAMP production in RGT cells upto 100 uM; type: functional, cell-based; in short: as §2
[10] = molecular target: Metabotropic glutamate receptor 1 (Homo sapiens) (UniProt Q13255); experiment: Antagonist activity against human mGluR1a assessed as effect on cAMP production in RGT cells upto 100 uM; type: functional, cell-based; in short: as §2
[11] = molecular target: Metabotropic glutamate receptor 5 (Homo sapiens) (UniProt P41594); experiment: Antagonist activity against human mGluR5a assessed as effect on cAMP production in RGT cells upto 100 uM; type: functional, cell-based; in short: as §2
[12] = molecular target: Metabotropic glutamate receptor 4 (Homo sapiens) (UniProt Q14833); experiment: Antagonist activity against human mGluR4a assessed as effect on cAMP production in RGT cells upto 100 uM; type: functional, cell-based; in short: as §2
[13] = molecular target: Metabotropic glutamate receptor 7 (Homo sapiens) (UniProt Q14831); experiment: Antagonist activity against human mGluR7a assessed as effect on cAMP production in RGT cells upto 100 uM; type: functional, cell-based; in short: as §2
Rattus norvegicus [14] = experiment: Plasma concentration in Fischer 344 rat at 10 mg/kg, po after 0.5 hrs; type: ADME, organism-based; parameters: dose 10 mg/kg, route oral; settings: in vivo
In short: (§3)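 Plasma levels in fasted male Fischer 344 rats after a 10 mg/kg oral dose in pH 7 water (NaOH), quantified by positive-ion electrospray LC/MS/MS. Main protocol sampled at 0.08/0.25–24 h, n=3 rats per time point. A variant oral-only arm used n=6 rats with samples at 0.5, 1, 2, 3, 4 and 6 h.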

Rattus norvegicus [15] = experiment: Plasma concentration in Fischer 344 rat at 10 mg/kg, po after 1 hrs; type: ADME, organism-based; parameters: dose 10 mg/kg, route oral; settings: in vivo; in short: as §3
Rattus norvegicus [16] = experiment: Plasma concentration in Fischer 344 rat at 10 mg/kg, po after 2 hrs; type: ADME, organism-based; parameters: dose 10 mg/kg, route oral; settings: in vivo; in short: as §3
Rattus norvegicus [17] = experiment: Plasma concentration in Fischer 344 rat at 10 mg/kg, po after 3 hrs; type: ADME, organism-based; parameters: dose 10 mg/kg, route oral; settings: in vivo; in short: as §3
Rattus norvegicus [18] = experiment: Plasma concentration in Fischer 344 rat at 10 mg/kg, po after 4 hrs; type: ADME, organism-based; parameters: dose 10 mg/kg, route oral; settings: in vivo; in short: as §3
Rattus norvegicus [19] = experiment: Plasma concentration in Fischer 344 rat at 10 mg/kg, po after 6 hrs; type: ADME, organism-based; parameters: dose 10 mg/kg, route oral; settings: in vivo; in short: as §3
Rattus norvegicus [20] = experiment: (§4) AUC (0-24h) in Fischer 344 rat at 10 mg/kg, po; type: ADME, organism-based, Plasma; parameters: time < 24 hr, dose 10 mg/kg, route oral; settings: rat, in vivo, 24 h
In short: (§5)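 Male Fischer 344 rats fasted overnight, food returned 4 h post dose, water ad libitum. Doses were in water brought to pH 7 with NaOH, given i.v. (2.5 or 10 mg/kg) or p.o. (10 mg/kg). Nine rats per dose group, three per time point, with blood taken over 0.08–24 h. Plasma measured by LC/MS/MS.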

Rattus norvegicus [21] = experiment: Cmax in Fischer 344 rat at 10 mg/kg, po; type: ADME, organism-based; parameters: dose 10 mg/kg, route oral; settings: in vivo; in short: as §5
Rattus norvegicus [22] = experiment: (§6) Tmax in Fischer 344 rat at 10 mg/kg, po; type: ADME, organism-based; parameters: dose 10 mg/kg, route oral; settings: rat, in vivo; in short: as §5
[23] = Plasma concentration in Fischer 344 rat after 1 hr; type: ADME, organism-based; in short: as §3
[24] = Plasma concentration in Fischer 344 rat after 3 hrs; type: ADME, organism-based; in short: as §3
[25] = Plasma concentration in Fischer 344 rat after 8 hrs; type: ADME, organism-based; in short: as §3
Rattus norvegicus [26] = experiment: Reduction of PCP-induced ambulations in Sprague-Dawley rat at 3 mg/kg, po; type: functional; parameters: scale not given: the % may be the effect or the level left
In short: (§7)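 Male Sprague-Dawley rats (225-274 g) fasted 12-18 h and habituated 30 min to the test cage. Test drug or vehicle was given orally 2 h before PCP (5 mg/kg s.c.) or 0.9% NaCl. Horizontal photobeam breaks were counted over 60 min, n=8-13 per group.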

Rattus norvegicus [27] = experiment: Reduction of PCP-induced ambulations in Sprague-Dawley rat at 10 mg/kg, po; type: functional; parameters: scale not given: the % may be the effect or the level left; in short: as §7
Rattus norvegicus [28] = experiment: Inhibition of PCP-induced ambulations in Sprague-Dawley rat after oral administration; type: functional; in short: as §7
[29] = as §4; type: ADME, organism-based, Plasma; parameters: time < 24 hr, dose 10 mg/kg, route oral; settings: Fischer 344, rat, plasma; in short: as §5
[30] = AUC (0-24h) in Fischer 344 rat at 2.5 mg/kg, iv; type: ADME, organism-based; parameters: time < 24 hr, dose 2.5 mg/kg, route intravenous; settings: plasma; in short: as §5
Rattus norvegicus [31] = experiment: Cmax in Fischer 344 rat at 2.5 mg/kg, iv; type: ADME, organism-based; parameters: dose 2.5 mg/kg, route intravenous; settings: in vivo; in short: as §5
[32] = as §6; type: ADME, organism-based; parameters: dose 10 mg/kg, route oral; settings: Fischer 344, rat, in vivo; in short: as §5
[33] = Tmax in Fischer 344 rat at 2.5 mg/kg, iv; type: ADME, organism-based; parameters: dose 2.5 mg/kg, route intravenous; settings: in vivo; in short: as §5
[34] = Oral bioavailability in Fischer 344 rat at 10 mg/kg, po; type: ADME, organism-based; settings: in vivo; in short: as §5
Rattus norvegicus [35] = experiment: AUC (0-24h) in Fischer 344 rat at 10 mg/kg, po; settings: in vivo

T1 sequence (Q14832 whole entry): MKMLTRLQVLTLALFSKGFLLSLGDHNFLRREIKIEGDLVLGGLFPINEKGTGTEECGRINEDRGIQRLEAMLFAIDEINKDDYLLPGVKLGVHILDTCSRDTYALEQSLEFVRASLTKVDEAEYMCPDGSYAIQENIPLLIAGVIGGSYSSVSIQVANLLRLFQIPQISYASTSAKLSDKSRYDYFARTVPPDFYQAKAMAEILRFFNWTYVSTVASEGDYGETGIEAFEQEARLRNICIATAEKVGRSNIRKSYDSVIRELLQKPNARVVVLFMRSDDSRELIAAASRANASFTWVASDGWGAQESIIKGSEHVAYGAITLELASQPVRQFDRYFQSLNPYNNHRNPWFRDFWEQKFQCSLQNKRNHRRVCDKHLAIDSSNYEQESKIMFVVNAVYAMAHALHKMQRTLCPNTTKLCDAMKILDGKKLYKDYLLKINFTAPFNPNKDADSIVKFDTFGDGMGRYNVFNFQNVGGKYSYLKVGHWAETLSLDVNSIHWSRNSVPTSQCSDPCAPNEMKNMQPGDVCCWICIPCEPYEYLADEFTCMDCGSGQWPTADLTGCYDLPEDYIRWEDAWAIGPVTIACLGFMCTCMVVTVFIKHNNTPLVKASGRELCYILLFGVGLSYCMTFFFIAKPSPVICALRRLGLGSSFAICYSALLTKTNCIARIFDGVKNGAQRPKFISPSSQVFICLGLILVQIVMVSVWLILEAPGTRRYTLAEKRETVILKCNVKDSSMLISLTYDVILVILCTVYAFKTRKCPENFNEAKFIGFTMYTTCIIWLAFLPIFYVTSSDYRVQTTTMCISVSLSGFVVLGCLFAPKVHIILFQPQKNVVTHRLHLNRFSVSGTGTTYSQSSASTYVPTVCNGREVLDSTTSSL
Metabotropic glutamate receptor 4 (Homo sapiens), sequence (Q14833 whole entry): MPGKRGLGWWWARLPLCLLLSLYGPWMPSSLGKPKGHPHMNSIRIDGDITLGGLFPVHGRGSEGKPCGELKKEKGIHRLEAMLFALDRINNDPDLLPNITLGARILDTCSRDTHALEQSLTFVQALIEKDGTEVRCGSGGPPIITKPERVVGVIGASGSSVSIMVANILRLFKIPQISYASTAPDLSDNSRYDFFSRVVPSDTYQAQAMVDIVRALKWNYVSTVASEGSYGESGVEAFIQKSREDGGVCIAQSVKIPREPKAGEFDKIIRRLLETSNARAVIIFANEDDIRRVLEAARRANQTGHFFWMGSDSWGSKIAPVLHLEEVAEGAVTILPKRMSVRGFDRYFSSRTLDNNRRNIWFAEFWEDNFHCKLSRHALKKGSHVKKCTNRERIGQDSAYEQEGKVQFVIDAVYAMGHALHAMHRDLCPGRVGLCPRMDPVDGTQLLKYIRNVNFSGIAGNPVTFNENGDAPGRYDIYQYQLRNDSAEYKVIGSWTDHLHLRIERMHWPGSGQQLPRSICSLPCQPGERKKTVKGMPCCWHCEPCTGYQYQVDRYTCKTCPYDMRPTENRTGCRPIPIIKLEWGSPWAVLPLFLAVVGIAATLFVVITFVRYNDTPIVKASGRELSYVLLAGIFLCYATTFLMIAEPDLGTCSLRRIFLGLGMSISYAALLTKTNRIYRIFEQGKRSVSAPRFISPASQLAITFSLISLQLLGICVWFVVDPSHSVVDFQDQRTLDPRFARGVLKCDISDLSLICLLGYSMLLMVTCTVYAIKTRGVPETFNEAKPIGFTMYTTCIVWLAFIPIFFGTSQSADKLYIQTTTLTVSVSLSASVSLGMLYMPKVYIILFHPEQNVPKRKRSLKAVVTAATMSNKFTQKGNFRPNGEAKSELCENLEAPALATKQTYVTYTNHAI
Metabotropic glutamate receptor 1 (Homo sapiens), sequence (Q13255 19-1194 limits assumed): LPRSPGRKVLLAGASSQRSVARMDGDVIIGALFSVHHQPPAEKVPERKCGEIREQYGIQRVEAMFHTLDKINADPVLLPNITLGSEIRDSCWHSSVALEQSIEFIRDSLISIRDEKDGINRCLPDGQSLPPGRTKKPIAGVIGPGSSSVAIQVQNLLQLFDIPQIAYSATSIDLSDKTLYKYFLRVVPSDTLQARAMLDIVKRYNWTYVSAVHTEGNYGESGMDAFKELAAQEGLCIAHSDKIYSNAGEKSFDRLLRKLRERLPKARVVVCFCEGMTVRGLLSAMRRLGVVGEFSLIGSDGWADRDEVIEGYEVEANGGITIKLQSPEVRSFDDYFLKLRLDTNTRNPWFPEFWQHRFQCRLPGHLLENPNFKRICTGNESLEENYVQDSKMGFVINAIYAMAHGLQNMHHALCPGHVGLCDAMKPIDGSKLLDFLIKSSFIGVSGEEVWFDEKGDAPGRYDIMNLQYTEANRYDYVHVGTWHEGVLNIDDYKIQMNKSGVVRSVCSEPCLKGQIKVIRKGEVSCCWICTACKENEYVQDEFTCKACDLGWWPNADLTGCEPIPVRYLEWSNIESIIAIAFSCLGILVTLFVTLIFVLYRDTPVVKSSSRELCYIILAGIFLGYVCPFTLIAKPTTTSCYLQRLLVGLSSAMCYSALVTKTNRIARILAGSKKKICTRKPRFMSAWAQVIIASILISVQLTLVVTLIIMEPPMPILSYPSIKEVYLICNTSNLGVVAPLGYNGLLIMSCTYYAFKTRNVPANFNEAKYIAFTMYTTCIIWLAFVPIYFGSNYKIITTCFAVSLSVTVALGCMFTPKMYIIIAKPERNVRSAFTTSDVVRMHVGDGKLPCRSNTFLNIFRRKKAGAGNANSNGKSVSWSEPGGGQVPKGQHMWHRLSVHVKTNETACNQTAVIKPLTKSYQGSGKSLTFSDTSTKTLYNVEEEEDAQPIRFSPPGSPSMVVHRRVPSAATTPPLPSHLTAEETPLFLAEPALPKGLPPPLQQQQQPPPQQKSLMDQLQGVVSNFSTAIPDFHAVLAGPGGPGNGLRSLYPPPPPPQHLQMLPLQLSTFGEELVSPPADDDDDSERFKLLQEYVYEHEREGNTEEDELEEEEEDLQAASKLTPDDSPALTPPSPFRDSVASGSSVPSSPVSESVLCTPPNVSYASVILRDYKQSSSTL
Metabotropic glutamate receptor 5 (Homo sapiens), sequence (P41594 21-1212 limits assumed): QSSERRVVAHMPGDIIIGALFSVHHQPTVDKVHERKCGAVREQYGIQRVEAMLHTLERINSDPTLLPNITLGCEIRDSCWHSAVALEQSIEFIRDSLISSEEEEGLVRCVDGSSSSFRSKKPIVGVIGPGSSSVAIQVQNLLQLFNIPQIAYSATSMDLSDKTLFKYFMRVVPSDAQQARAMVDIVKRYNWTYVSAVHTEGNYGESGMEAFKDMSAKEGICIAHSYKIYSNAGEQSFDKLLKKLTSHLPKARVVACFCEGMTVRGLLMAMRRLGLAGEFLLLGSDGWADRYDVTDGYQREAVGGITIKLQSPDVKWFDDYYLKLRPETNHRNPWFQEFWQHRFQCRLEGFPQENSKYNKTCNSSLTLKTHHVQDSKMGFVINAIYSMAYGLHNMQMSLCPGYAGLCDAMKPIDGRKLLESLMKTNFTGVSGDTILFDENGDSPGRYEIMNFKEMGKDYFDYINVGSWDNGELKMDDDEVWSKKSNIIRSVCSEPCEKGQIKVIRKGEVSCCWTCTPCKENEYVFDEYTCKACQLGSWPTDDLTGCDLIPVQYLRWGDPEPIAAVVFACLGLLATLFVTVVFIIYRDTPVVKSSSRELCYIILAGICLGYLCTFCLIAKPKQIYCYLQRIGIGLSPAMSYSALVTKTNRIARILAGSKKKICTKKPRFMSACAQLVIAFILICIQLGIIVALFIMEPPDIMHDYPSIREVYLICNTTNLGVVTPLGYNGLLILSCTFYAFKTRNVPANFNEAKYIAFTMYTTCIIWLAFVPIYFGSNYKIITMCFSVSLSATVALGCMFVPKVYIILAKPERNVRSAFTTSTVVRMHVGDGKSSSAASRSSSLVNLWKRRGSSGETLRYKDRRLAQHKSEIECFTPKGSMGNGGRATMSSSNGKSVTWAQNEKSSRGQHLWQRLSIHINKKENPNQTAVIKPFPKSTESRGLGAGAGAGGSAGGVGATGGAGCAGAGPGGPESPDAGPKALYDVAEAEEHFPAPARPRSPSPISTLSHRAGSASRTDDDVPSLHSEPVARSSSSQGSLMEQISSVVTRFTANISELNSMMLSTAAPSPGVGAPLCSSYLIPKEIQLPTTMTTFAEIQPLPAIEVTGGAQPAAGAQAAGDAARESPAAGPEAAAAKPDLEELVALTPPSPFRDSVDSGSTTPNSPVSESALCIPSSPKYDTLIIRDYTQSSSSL
Metabotropic glutamate receptor 7 (Homo sapiens), sequence (Q14831 whole entry): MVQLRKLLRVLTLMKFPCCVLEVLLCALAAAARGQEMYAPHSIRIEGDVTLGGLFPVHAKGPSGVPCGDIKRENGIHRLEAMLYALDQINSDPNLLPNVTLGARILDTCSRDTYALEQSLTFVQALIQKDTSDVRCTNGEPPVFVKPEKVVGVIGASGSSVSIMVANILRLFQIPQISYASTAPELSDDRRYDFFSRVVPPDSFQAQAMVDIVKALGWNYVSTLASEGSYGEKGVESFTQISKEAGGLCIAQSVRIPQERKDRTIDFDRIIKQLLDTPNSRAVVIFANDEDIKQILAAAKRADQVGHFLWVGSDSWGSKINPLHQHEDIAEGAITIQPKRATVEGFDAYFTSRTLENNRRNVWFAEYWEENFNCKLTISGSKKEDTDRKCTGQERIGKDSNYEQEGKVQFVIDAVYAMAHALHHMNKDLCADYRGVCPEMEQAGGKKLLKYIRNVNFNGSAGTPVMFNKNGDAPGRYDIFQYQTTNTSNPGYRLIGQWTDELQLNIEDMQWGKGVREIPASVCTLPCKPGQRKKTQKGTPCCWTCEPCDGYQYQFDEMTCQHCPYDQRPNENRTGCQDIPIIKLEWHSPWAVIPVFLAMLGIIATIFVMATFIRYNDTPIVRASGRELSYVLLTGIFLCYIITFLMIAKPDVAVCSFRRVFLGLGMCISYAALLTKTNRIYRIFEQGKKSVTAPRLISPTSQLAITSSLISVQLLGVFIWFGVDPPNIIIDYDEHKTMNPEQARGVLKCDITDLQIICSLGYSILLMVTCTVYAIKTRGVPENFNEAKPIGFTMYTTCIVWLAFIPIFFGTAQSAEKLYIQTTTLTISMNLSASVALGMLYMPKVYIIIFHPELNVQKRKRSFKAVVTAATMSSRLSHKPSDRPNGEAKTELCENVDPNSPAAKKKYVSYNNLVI

Row | EC50 [1] [nM] | Ki [3] [nM] | EC50 [4] [nM] | EC50 [5] [nM] | Activity [6] | Activity [7] | Activity [8] | Activity [9] | Activity [10] | Activity [11] | Activity [12] | Activity [13] | Cmax (Rattus norvegicus [21]) [ng/mL] | Structure (SMILES) | other results
1 | – | – | – | – | inactive | inactive | inactive | inactive | inactive | inactive | inactive | inactive | – | N[C@@]1(C(=O)O)C[S+]([O-])[C@H]2[C@H](C(=O)O)[C@H]21 (stereo in doubt; (-)-10) [listing 2 of 2 here] | –
2 | – | – | – | – | – | – | – | – | – | – | – | – | 400 | N[C@@]1(C(=O)O)C[S+]([O-])[C@H]2[C@H](C(=O)O)[C@H]21 (stereo in doubt; (-)-11) [listing 1 of 2 here] | Cp (Rattus norvegicus [14]): 325 ng/mL; Cp (Rattus norvegicus [15]): 367 ng/mL; Cp (Rattus norvegicus [16]): 258 ng/mL; Cp (Rattus norvegicus [17]): 229 ng/mL; Cp (Rattus norvegicus [18]): 77 ng/mL; Cp (Rattus norvegicus [19]): 71.8 ng/mL; AUC (Rattus norvegicus [20]): 1100 ng·h/mL; Tmax (Rattus norvegicus [22]): 1 h
3 | – | – | – | – | – | – | – | – | inactive | inactive | inactive | inactive | – | N[C@@]1(C(=O)O)C[S+]([O-])[C@H]2[C@H](C(=O)O)[C@H]21 (stereo in doubt; (-)-11) [listing 2 of 2 here] | –

Further lines, the compound ahead of its results:

Row | Structure (SMILES) | EC50 [1] [nM] | Ki [3] [nM] | EC50 [4] [nM] | EC50 [5] [nM] | Activity [6] | Activity [7] | Activity [8] | Activity [9] | Activity [10] | Activity [11] | Activity [12] | Activity [13] | Cmax (Rattus norvegicus [21]) [ng/mL] | other results
4 | N[C@@]1(C(=O)O)C[S+]([O-])[C@H]2[C@H](C(=O)O)[C@H]21 (stereo in doubt; (-)-10) [listing 1 of 2 here] | 210 | 447 | 18.1 | > 100000 | – | – | – | – | – | – | – | – | – | Ki [2]: 508 nM
5 | N[C@@]1(C(=O)O)CS(=O)(=O)[C@H]2[C@H](C(=O)O)[C@H]21 [LY404039] | 48 | 92 | 23.4 | 47800 | inactive | inactive | inactive | inactive | inactive | inactive | inactive | inactive | 4000 | concentration at 1 h [23]: 4000 ng/mL; concentration at 3 h [24]: > 500 ng/mL; concentration at 8 h [25]: < 10 ng/mL; Activity (Rattus norvegicus [26]): 91%; Activity (Rattus norvegicus [27]): 91%; ED50 (Rattus norvegicus [28]): 2.5 mg/kg; AUC(0-t) at 24 h [29]: 7200 ng·h/mL; AUC(0-t) at 24 h [30]: 2900 ng·h/mL; Cmax (Rattus norvegicus [31]): 7500 ng/mL; Tmax [32]: 1 h; Tmax [33]: 0 h; bioavailability [34]: 63%; AUC (Rattus norvegicus [35]): 7.2 µg/mL
